Experimental data reported in ChEMBL document CHEMBL1127688, “Guaiacoxypropanolamine derivatives of capsaicin: a new family of beta-adrenoceptor blockers with intrinsic cardiotonic properties” (J Med Chem, 1994).

Tests used:
Rattus norvegicus [1] = assay: Change in blood pressure was tested by inducing ia injection at a dose 0.1 mg/kg in rat; format: functional; conditions: route intra-arterial
Rattus norvegicus [2] = assay: Minimum dose of iv injection that shows vagus reflex and a heart rate decrease of 50 beats/min in non-vagotomized rats; format: functional
Procedure, shortened: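 Non-vagotomized rats given increasing iv doses. The value is the lowest dose (mg/kg) that elicits a vagus reflex with a heart-rate fall of 50 beats/min. Compounds were scored ineffective if no such response occurred below 3 mg/kg. n = 8.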

Rattus norvegicus [3] = assay: Blood pressure of the urethane-anesthetized normotensive Wistar rat was tested 15 min after inducing the compound on dose of 1.0 mg/kg; format: functional
Procedure, shortened: (§1)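 Urethane-anesthetized normotensive Wistar rats given a single iv injection at 1.0 mg/kg. Blood pressure (mmHg) and heart rate (beats/min) recorded, and the change reported at 5, 10, 15, 30 and 60 min after dosing. Saline-injected controls. Mean ± SE, n = 8. Significance versus saline by analysis of variance.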

Rattus norvegicus [4] = assay: Blood pressure of the urethane-anesthetized normotensive Wistar rat was tested 10 min after inducing the compound on dose of 1.0 mg/kg; format: functional; procedure, shortened: as §1
Cavia porcellus [5] = species: Cavia porcellus; assay: Positive chronotropic effect was evaluated on atrial muscles of the guinea pig; format: functional, Muscle tissue; conditions: for Kb: Cavia porcellus, Muscle tissue, read-out: pA2 (converted)
Rattus norvegicus [6] = assay: Blood pressure of the urethane-anesthetized normotensive Wistar rat was tested 5 min after inducing the compound on dose of 1.0 mg/kg; format: functional; procedure, shortened: as §1
Rattus norvegicus [7] = assay: Heart rate of the urethane-anesthetized normotensive Wistar rat was tested 10 min after inducing the compound on dose of 1.0 mg/kg; format: functional; procedure, shortened: as §1
Rattus norvegicus [8] = assay: Heart rate of the urethane-anesthetized normotensive Wistar rat was tested 60 min after inducing the compound on dose of 1.0 mg/kg; format: functional; procedure, shortened: as §1
Cavia porcellus [9] = species: Cavia porcellus; assay: Positive inotropic effect was evaluated on atrial muscles of the guinea pig; format: functional, Muscle tissue; conditions: for Kb: Cavia porcellus, Muscle tissue, read-out: pA2 (converted)
Rattus norvegicus [10] = assay: Heart rate of the urethane-anesthetized normotensive Wistar rat was tested 5 min after inducing the compound on dose of 1.0 mg/kg; format: functional; procedure, shortened: as §1
Rattus norvegicus [11] = assay: Blood pressure of the urethane-anesthetized normotensive Wistar rat was tested 60 min after inducing the compound on dose of 1.0 mg/kg; format: functional; procedure, shortened: as §1
Rattus norvegicus [12] = assay: Blood pressure of the urethane-anesthetized normotensive Wistar rat was tested 30 min after inducing the compound on dose of 1.0 mg/kg; format: functional; procedure, shortened: as §1
Rattus norvegicus [13] = assay: Heart rate of the urethane-anesthetized normotensive Wistar rat was tested 15 min after inducing the compound on dose of 1.0 mg/kg; format: functional; procedure, shortened: as §1
Rattus norvegicus [14] = assay: Heart rate of the urethane-anesthetized normotensive Wistar rat was tested 30 min after inducing the compound on dose of 1.0 mg/kg; format: functional; procedure, shortened: as §1
Rattus norvegicus [15] = assay: Change in blood pressure was tested by inducing ia injection at a dose 0.01 mg/kg in rat; format: functional; conditions: route intra-arterial
Procedure, shortened: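 Urethane-anaesthetised normotensive Wistar rats; single intra-arterial bolus via the superficial epigastric artery. Read-out is the depressor change in systemic blood pressure in mmHg. Data are means ± SE, n = 8, analysed by ANOVA.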

| SMILES | BP (Rattus norvegicus [3]) [mmHg] | BP (Rattus norvegicus [4]) [mmHg] | Kb (Cavia porcellus [5]) [nM] | BP (Rattus norvegicus [6]) [mmHg] | HR (Rattus norvegicus [7]) [beats min-1] | HR (Rattus norvegicus [8]) [beats min-1] | Kb (Cavia porcellus [9]) [nM] | HR (Rattus norvegicus [10]) [beats min-1] | BP (Rattus norvegicus [11]) [mmHg] | BP (Rattus norvegicus [12]) [mmHg] | HR (Rattus norvegicus [13]) [beats min-1] | HR (Rattus norvegicus [14]) [beats min-1] | other results |
| --- | --- | --- | --- | --- | --- | --- | --- | --- | --- | --- | --- | --- | --- |
| CCCCCCCCC(=O)NCc1ccc(OCCO)c(OC)c1 | – | – | – | – | – | – | – | – | – | – | – | – | BP (Rattus norvegicus [1]): -44.2 mmHg; Dose (Rattus norvegicus [2]): 0.3 mg/kg |
| CCCCCCCCC(=O)NCc1ccc(OCC(O)CNCCCCC)c(OC)c1 (configuration not stated) | -0.88 | -1.67 | 64.6 | -4.67 | -23.33 | -6.56 | 28.2 | -25.11 | 2.44 | 3.67 | -10.22 | -5.78 | – |
| CCCCCCCCC(=O)NCc1ccc(OCC(O)CNC(C)CC)c(OC)c1 (configuration not stated) | 3.33 | 4.89 | 120 | 4.11 | -35.44 | -9.56 | 22.4 | -38.56 | 1.22 | -0.88 | -32.33 | -25.11 | – |
| CCCCCCCCC(=O)NCc1ccc(OCC(O)CNCCCCCC)c(OC)c1 (configuration not stated) | -4.44 | -2.89 | 933 | -2.22 | -24.11 | -8 | 66.1 | -35.56 | 1.89 | -2.11 | -14.89 | -12.67 | – |
| CCCCCCCCC(=O)NCc1ccc(OCCN(CC)CC)c(OC)c1 | – | – | – | – | – | – | – | – | – | – | – | – | BP (Rattus norvegicus [1]): -15 mmHg; Dose (Rattus norvegicus [2]): 0.5 mg/kg |
| CCCCCCCCC(=O)NCc1ccc(OCC(O)CNC)c(OC)c1 (configuration not stated) | -0.56 | -0.22 | 295 | -1.11 | -17.33 | 4.78 | 74.1 | -34.56 | 0.78 | 1.89 | -12.22 | 14.56 | – |
| CCCCCCCCC(=O)NCc1ccc(OCC(O)CNCCCC)c(OC)c1 (configuration not stated) | -1.22 | -1.22 | 58.9 | -0.22 | -33.78 | -3.67 | 53.7 | -40 | 3.33 | 0.11 | -26.22 | -15.33 | – |
| CCCCCCCCC(=O)NCc1ccc(OCC(O)CNC(C)C)c(OC)c1 (configuration not stated) | -2.89 | -1.22 | 17 | -0.44 | -40.78 | -20 | 8.51 | -50.22 | -1.33 | -6.67 | -35.44 | -32.67 | – |
| CCCCCCCCC(=O)NCc1ccc(OCCN(C)C)c(OC)c1 | – | – | – | – | – | – | – | – | – | – | – | – | BP (Rattus norvegicus [1]): -21.6 mmHg; Dose (Rattus norvegicus [2]): 0.5 mg/kg |
| CCCCCCCCC(=O)NCc1ccc(OCC(O)CNC(C)(C)C)c(OC)c1 (configuration not stated) | 2.38 | 3.38 | 39.8 | 3.13 | -37.75 | -18.5 | 15.8 | -45 | 4.63 | 1.25 | -29.5 | -24.88 | – |
| CCCCCCCCC(=O)NCc1ccc(OCC(O)CNC2CC2)c(OC)c1 (configuration not stated) | 3.89 | 3.11 | – | -0.11 | -38.89 | -2.67 | – | -47.67 | 2.22 | 3.67 | -23.67 | -11.89 | – |
| CCCCCCCCC(=O)NCc1ccc(OCC(O)CNCC)c(OC)c1 (configuration not stated) | 1.11 | 2.56 | 117 | 7.44 | -32.22 | 2.56 | 53.7 | -38.33 | 1.88 | -2.44 | -28 | -21.11 | – |
| CCCCCCCCC(=O)NCc1ccc(OCC(O)CNC2CCCCC2)c(OC)c1 (configuration not stated) | -3.67 | -4.22 | – | -4.11 | -28.44 | 2.78 | – | -32.33 | 0.67 | 1.33 | -11.67 | -1.78 | – |
| CCCCCCCCC(=O)NCc1ccc(OCC(O)CNCC(C)C)c(OC)c1 (configuration not stated) | 1.63 | 1.63 | 117 | -2.75 | -35.25 | 3.13 | 26.9 | -39.88 | 0.25 | 2 | -27.13 | 4.13 | – |
| CCCCCCCCC(=O)NCc1ccc(OCC(O)CNCCC)c(OC)c1 (stereo in doubt; 6) | – | – | 93.3 | – | – | – | 25.1 | – | – | – | – | – | BP (Rattus norvegicus [3]; 1 mg/kg): -1.89 mmHg; BP (Rattus norvegicus [4]; 1 mg/kg): -2.67 mmHg; BP (Rattus norvegicus [6]; 1 mg/kg): -1.56 mmHg; HR (Rattus norvegicus [7]; 1 mg/kg): -28.22 beats min-1; HR (Rattus norvegicus [8]; 1 mg/kg): -7.56 beats min-1; HR (Rattus norvegicus [10]; 1 mg/kg): -36.78 beats min-1; BP (Rattus norvegicus [11]; 1 mg/kg): 4.78 mmHg; BP (Rattus norvegicus [12]; 1 mg/kg): -1.11 mmHg; HR (Rattus norvegicus [13]; 1 mg/kg): -19.89 beats min-1; HR (Rattus norvegicus [14]; 1 mg/kg): -5 beats min-1 |
| CCCCCCCCC(=O)NCc1ccc(OCC(O)CNCCC)c(OC)c1 (stereo in doubt; 8) | – | – | – | – | – | – | – | – | – | – | – | – | BP (Rattus norvegicus [3]; 1 mg/kg): -3.11 mmHg; BP (Rattus norvegicus [4]; 1 mg/kg): -2.56 mmHg; pA2 (Cavia porcellus [5]): 6.79; BP (Rattus norvegicus [6]; 1 mg/kg): -1.78 mmHg; HR (Rattus norvegicus [7]; 1 mg/kg): -35.33 beats min-1; HR (Rattus norvegicus [8]; 1 mg/kg): -6.89 beats min-1; pA2 (Cavia porcellus [9]): 7.75; HR (Rattus norvegicus [10]; 1 mg/kg): -42.56 beats min-1; BP (Rattus norvegicus [11]; 1 mg/kg): -0.56 mmHg; BP (Rattus norvegicus [12]; 1 mg/kg): -2.44 mmHg; HR (Rattus norvegicus [13]; 1 mg/kg): -32 beats min-1; HR (Rattus norvegicus [14]; 1 mg/kg): -14.11 beats min-1 |
| COc1cc(CNC(=O)CCCC/C=C/C(C)C)ccc1O [CAPSAICIN] | – | – | – | – | – | – | – | – | – | – | – | – | BP (Rattus norvegicus [15]): -49.5 mmHg; Dose (Rattus norvegicus [2]): 0.001 mg/kg |
| CCCCCCCCC(=O)NCc1ccc(O)c(OC)c1 [NONIVAMIDE] | – | – | – | – | – | – | – | – | – | – | – | – | BP (Rattus norvegicus [15]): -28.3 mmHg; Dose (Rattus norvegicus [2]): 0.005 mg/kg |
| CC(C)NCC(O)COc1cccc2ccccc12 (configuration not stated) [PROPRANOLOL] | -6.5 | -6.33 | – | -2.83 | -63.85 | -52.14 | – | -57.28 | 2.17 | -4.67 | -65.28 | -62.57 | – |
